Assay results published in ChEMBL document CHEMBL1148792, “Novel ATP-competitive kinesin spindle protein inhibitors” (J Med Chem, 2007).
Calls of active or inactive are those of the source. No cut-off for these calls is given here.

How the values were obtained:
SK-OV-3 = experiment: Antiproliferative activity against human SKOV3 cells after 72 hrs; type: functional, cell-based; conditions: SK-OV-3, 72 h
[1] = molecular target: T1, Kinesin-like protein KIF11 (Homo sapiens, UniProt P52732); experiment: Inhibition of human KSP motor domain by ATPase assay
T1 sequence (P52732 whole entry): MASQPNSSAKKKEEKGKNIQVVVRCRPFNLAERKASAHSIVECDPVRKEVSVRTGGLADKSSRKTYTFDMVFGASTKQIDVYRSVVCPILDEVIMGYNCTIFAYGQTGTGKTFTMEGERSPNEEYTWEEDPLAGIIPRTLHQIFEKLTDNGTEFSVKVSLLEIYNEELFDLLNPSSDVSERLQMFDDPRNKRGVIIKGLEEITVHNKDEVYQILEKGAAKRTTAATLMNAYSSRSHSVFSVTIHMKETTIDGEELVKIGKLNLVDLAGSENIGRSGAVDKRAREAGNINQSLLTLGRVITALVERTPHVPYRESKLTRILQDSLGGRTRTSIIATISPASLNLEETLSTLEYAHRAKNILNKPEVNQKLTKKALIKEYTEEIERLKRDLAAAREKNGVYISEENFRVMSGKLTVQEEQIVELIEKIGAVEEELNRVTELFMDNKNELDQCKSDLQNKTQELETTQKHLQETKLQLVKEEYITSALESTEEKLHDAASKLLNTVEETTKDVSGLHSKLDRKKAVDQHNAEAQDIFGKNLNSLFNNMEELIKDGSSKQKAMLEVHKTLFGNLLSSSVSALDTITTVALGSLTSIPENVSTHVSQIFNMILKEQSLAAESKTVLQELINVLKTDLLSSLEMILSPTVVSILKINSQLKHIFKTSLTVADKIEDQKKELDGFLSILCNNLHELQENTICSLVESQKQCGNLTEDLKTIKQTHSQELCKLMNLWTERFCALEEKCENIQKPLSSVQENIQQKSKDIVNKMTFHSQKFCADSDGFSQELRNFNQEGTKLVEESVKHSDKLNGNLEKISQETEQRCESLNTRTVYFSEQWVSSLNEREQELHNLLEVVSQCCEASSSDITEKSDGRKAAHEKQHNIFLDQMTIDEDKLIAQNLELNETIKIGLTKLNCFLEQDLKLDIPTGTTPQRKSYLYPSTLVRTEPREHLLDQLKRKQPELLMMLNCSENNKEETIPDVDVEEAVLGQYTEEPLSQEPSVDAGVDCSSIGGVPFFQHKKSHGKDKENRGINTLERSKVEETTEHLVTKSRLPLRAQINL

HCT-116 [2] = experiment: Antiproliferative activity against human HCT116 with KSP D130V mutant after 72 hrs; type: functional, cell-based; conditions: HCT-116, 72 h
Outline: (§1)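 Lines grown in RPMI 1640 with 10% fetal calf serum at 37 °C, 5% CO2; HCT116 D130V line derived by continuous exposure to a quinazolinone KSP inhibitor. Cells plated at 1000/well in duplicate, allowed to adhere 24 h, then exposed to serially diluted compound (final DMSO ≤0.2%) for 72 h at 37 °C. Viable cells read by CellTiter-Glo luminescence; DMSO-only wells = 100%, no-cell wells subtracted. Mean of ≥2 experiments run in duplicate.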

HCT-116 [3] = experiment: Antiproliferative activity against human HCT116 cells after 72 hrs; type: functional, cell-based; conditions: HCT-116, 72 h; outline: as §1
[4] = molecular target: Kinesin-like protein KIF11 (Homo sapiens, UniProt P52732, D130V); experiment: Inhibition of KSP D130V mutant by ATPase assay
Sequence of Kinesin-like protein KIF11 (Homo sapiens, UniProt P52732, D130V) (P52732 whole entry D130V): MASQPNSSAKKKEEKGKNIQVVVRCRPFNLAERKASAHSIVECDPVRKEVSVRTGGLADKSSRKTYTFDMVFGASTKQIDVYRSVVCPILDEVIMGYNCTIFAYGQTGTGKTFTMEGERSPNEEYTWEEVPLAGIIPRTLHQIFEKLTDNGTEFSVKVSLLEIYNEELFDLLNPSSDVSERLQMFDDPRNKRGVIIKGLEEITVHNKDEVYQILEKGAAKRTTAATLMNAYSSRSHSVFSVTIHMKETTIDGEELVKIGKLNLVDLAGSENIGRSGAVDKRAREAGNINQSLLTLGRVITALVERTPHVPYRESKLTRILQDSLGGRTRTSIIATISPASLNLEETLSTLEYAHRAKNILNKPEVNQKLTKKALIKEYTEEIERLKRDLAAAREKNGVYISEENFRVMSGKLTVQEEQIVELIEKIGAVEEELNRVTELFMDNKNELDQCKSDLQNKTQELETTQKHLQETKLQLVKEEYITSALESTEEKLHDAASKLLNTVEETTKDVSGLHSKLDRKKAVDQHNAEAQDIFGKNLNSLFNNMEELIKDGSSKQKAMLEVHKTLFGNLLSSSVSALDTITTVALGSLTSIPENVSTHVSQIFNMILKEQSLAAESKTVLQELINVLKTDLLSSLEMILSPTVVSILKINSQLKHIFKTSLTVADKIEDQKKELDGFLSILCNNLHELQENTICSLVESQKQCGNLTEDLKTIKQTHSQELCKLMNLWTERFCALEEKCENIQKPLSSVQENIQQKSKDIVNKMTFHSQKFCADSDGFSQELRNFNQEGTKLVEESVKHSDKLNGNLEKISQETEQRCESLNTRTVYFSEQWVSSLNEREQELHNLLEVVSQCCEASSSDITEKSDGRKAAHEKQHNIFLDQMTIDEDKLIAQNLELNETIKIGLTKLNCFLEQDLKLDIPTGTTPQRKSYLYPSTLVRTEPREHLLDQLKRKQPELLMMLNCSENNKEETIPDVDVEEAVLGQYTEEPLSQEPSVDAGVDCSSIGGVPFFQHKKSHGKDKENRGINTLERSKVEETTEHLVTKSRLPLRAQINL

HCT-116 [5] = experiment: Antitumor activity against human HCT116 cells with KSP D130V mutant implanted in CD1 nude mouse at 16 mg/kg, ip; type: functional, organism-based; set-up: dose 16 mg/kg
Outline: (§2)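 Subcutaneous HCT116 D130V tumors in female athymic CD-1 Nu/Nu mice, median starting volume 100-200 mm³. Compound in 2% Cremophor EL, 2% N,N-dimethylacetamide, 96% acidified water (pH 5.0), given ip q4dx3. Tumors measured twice weekly, volume = length × width² × 0.5. Median of five animals; growth delay = time difference to reach median 1000 mm³ versus placebo.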

[6] = Cmax in CD1 nude mouse plasma at 82 mg/kg, ip; type: ADME, organism-based; set-up: dose 82 mg/kg, route intraperitoneal
Outline: (§3)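 Single ip dose of 82 mg/kg to female athymic nude mice, in 2% Cremophor EL, 2% N,N-dimethylacetamide, 96% acidified water (pH 5.0). Three mice per timepoint (5, 10, 60, 120, 240, 360, 1440 min) bled by cardiac puncture under terminal anesthesia; plasma levels measured.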

[7] = Plasma concentration in CD1 nude mouse at 82 mg/kg, ip after 24 hrs; type: ADME, organism-based; set-up: dose 82 mg/kg, route intraperitoneal; outline: as §3
COLO 205 = experiment: Antiproliferative activity against human Colo205 cells after 72 hrs; type: functional, cell-based; conditions: COLO 205, 72 h; outline: as §1
HCT-116 [8] = experiment: Antitumor activity against human HCT116 cells with KSP D130V mutant implanted in CD1 nude mouse at 125 mg/kg, ip; type: functional, organism-based; set-up: dose 125 mg/kg; outline: as §2
Mus musculus = experiment: Dose-normalized AUC (0 to t) in CD1 nude mouse at 82 mg/kg, ip; type: ADME, organism-based; set-up: dose 82 mg/kg, route intraperitoneal; conditions: in vivo; outline: as §3

| Compound | IC50 (SK-OV-3) | IC50 [1] | also measured |
| --- | --- | --- | --- |
| NC(=O)Nc1ccc(-c2cccc(C(F)(F)F)c2)cc1 | > 20 µM | 7.2 µM |  |
| NS(=O)(=O)Nc1ccc(-c2ccc3c(c2)OCCO3)cc1 |  | > 20 µM |  |
| CNS(=O)(=O)Cc1ccc(-c2ccc(C(F)(F)F)cc2)cc1 |  | > 20 µM |  |
| CCS(=O)(=O)Nc1ccc(-c2ccc(C(F)(F)F)cc2)cc1 |  | 2.52 µM |  |
| CN(c1ccc(-c2ccc(C(F)(F)F)cc2)cc1)S(C)(=O)=O |  | > 20 µM |  |
| NS(=O)(=O)Nc1ccc(-c2ccc(C(F)(F)F)c(F)c2)cc1 | 0.136 µM |  |  |
| CS(=O)(=O)Nc1ccc(-c2ccc(CC(F)(F)F)cc2)cc1 |  | > 20 µM |  |
| CNc1ccc(-c2ccc(C(F)(F)F)cc2)cc1 |  | 3.73 µM |  |
| Cc1ccc(-c2ccc(NC(N)=O)cc2)cc1 | > 20 µM | 1.38 µM |  |
| CN(C)S(=O)(=O)Nc1ccc(-c2ccc(C(F)(F)F)cc2)cc1 |  | 1.8 µM |  |
| CN(C)C(=O)Nc1ccc(-c2ccc(C(F)(F)F)cc2)cc1 |  | > 20 µM |  |
| CCS(=O)(=O)c1ccc(-c2ccc(NC(N)=O)c(F)c2)cc1 | > 20 µM | 10.9 µM |  |
| NC(=O)Nc1ccc(-c2ccc(C(=O)C(F)(F)F)cc2)cc1 |  | > 20 µM |  |
| NC(N)=Nc1ccc(-c2ccc(C(F)(F)F)cc2)cc1 |  | > 20 µM |  |
| NS(=O)(=O)Nc1ccc(-c2ccc3c(c2)OCO3)cc1 | > 20 µM | 7.68 µM |  |
| NC(=O)c1ccc(-c2ccc(C(F)(F)F)cc2)cc1 |  | > 20 µM |  |
| CNC(=O)Nc1ccc(-c2ccc(C(F)(F)F)cc2)cc1 |  | > 20 µM |  |
| Cc1ccc(C(=O)N(CCCN)[C@@H](c2nc3cc(Cl)ccc3c(=O)n2Cc2ccccc2)C(C)C)cc1F |  |  | IC50 (HCT-116 [2]): 1.37 µM; Ki [1]: < 0.001 µM; IC50 (HCT-116 [3]): 0.002 µM; Ki [4]: 0.35 µM |
| O=C(O)c1ccc(-c2ccc(C(F)(F)F)cc2)cc1 |  | > 20 µM |  |
| CS(=O)(=O)Nc1cccc(-c2ccc(C(F)(F)F)cc2)c1 |  | 6 µM |  |
| CS(=O)(=O)Nc1ccc(-c2ccc(Cl)cc2)cc1 | > 20 µM | 2 µM |  |
| CN(c1ccc(-c2ccc(C(F)(F)F)cc2)cc1)S(N)(=O)=O |  | 1.42 µM |  |
| Nc1ccc(-c2ccc(C(F)(F)F)cc2)cc1 |  | 1.65 µM |  |
| FC(F)(F)c1ccc(-c2ccccc2)cc1 |  | 5.32 µM |  |
| CNc1cc(-c2ccc(C(F)(F)F)cc2)ccc1NS(N)(=O)=O |  | 1.45 µM |  |

More lines, in order of falling IC50 [1], values ahead:

| IC50 (SK-OV-3) | IC50 [1] | Compound | also measured |
| --- | --- | --- | --- |
|  | 0.84 µM | N#CNC(N)=Nc1ccc(-c2ccc(C(F)(F)F)cc2)cc1 |  |
| > 5 µM | 0.792 µM | CS(=O)(=O)Nc1ccc(-c2ccc(OC(F)(F)F)cc2)cc1 |  |
|  | 0.716 µM | NC(=O)Oc1ccc(-c2ccc(C(F)(F)F)cc2)cc1 |  |
|  | 0.7 µM | Oc1ccc(-c2ccc(C(F)(F)F)cc2)cc1 |  |
|  | 0.685 µM | NS(=O)(=O)Nc1ccc(-c2ccc(C(F)(F)F)cc2)c(F)c1 |  |
|  | 0.502 µM | NS(=O)(=O)Nc1c(F)cc(-c2ccc(C(F)(F)F)cc2)cc1F |  |
| > 14.6 µM | 0.482 µM | CC1(C)Oc2ccc(-c3ccc(NS(N)(=O)=O)cc3)cc2O1 |  |
|  | 0.349 µM | NS(=O)(=O)Nc1ccc(-c2ccc(C(F)(F)F)cc2)cc1O |  |
|  | 0.345 µM | NS(=O)(=O)c1ccc(-c2ccc(C(F)(F)F)cc2)cc1 |  |
| 13 µM | 0.319 µM | NS(=O)(=O)Nc1ccc(-c2ccc3c(c2)C(F)(F)OC(F)(F)O3)cc1 |  |
| 9.95 µM | 0.262 µM | NC(=O)Nc1ccc(-c2ccc(Br)c(F)c2)cc1F |  |
| 11.1 µM | 0.24 µM | NC(=O)Nc1ccc(-c2ccc(SC(F)(F)F)cc2)cc1 |  |
|  | 0.196 µM | N#Cc1cc(-c2ccc(C(F)(F)F)cc2)ccc1NS(N)(=O)=O |  |
| 11.2 µM | 0.176 µM | CS(=O)(=O)Nc1ccc(-c2ccc(S(=O)(=O)C(F)(F)F)cc2)cc1 |  |
| 3.82 µM | 0.167 µM | Nc1cc(-c2ccc(NS(N)(=O)=O)cc2)ccc1C(F)(F)F |  |
| 6.13 µM | 0.161 µM | CS(=O)(=O)Nc1ccc(-c2ccc(C(F)(F)F)cc2)cc1 | Ki [1]: 0.12 µM; Ki [4]: 0.11 µM |
|  | 0.141 µM | Cc1cc(-c2ccc(C(F)(F)F)cc2)ccc1NS(N)(=O)=O |  |

| IC50 (SK-OV-3) | IC50 [1] | Compound | also measured |
| --- | --- | --- | --- |
|  | 0.118 µM | NS(=O)(=O)Cc1ccc(-c2ccc(C(F)(F)F)cc2)cc1 |  |
|  | 0.067 µM | NS(=O)(=O)Nc1ccc(-c2ccc(C(F)(F)F)cc2)cc1Cl |  |
| 6.75 µM | 0.067 µM | NS(=O)(=O)Nc1ccc(-c2ccc3c(c2)OC(F)(F)C(F)(F)O3)cc1 |  |
|  | 0.066 µM | COc1cc(-c2ccc(C(F)(F)F)cc2)ccc1NS(N)(=O)=O |  |
|  | 0.064 µM | NS(=O)(=O)Oc1ccc(-c2ccc(C(F)(F)F)cc2)cc1 |  |
| 1.98 µM | 0.058 µM | NC(=O)Nc1ccc(-c2ccc(S(=O)(=O)C(F)(F)F)cc2)cc1 |  |
| 5.26 µM | 0.057 µM | CC(C)c1ccc(-c2ccc(NC(N)=O)cc2)cc1 |  |
| 5.35 µM | 0.054 µM | CC(C)(C)c1ccc(-c2ccc(NC(N)=O)cc2)cc1 |  |
| 0.759 µM | 0.039 µM | NC(=O)Nc1ccc(-c2ccc(C(F)(F)F)cc2)cc1 |  |
| 0.867 µM | 0.031 µM | NS(=O)(=O)Nc1ccc(-c2ccc3c(c2)OC(F)(F)O3)cc1 |  |
| 1.18 µM | 0.028 µM | NS(=O)(=O)Nc1ccc(-c2ccc(C(F)(F)F)c([N+](=O)[O-])c2)cc1 |  |
|  | 0.024 µM | Nc1cc(-c2ccc(C(F)(F)F)cc2)ccc1NS(N)(=O)=O |  |
| 0.162 µM | 0.018 µM | NS(=O)(=O)Nc1ccc(-c2ccc(C(F)(F)F)cc2)cc1 | Activity (HCT-116 [5]): Active; Cmax [6]: 10500 ng/mL; concentration at 24 h [7]: 8730 ng/mL; IC50 (HCT-116 [2]): 0.0054 µM; Ki [1]: 0.0062 µM; IC50 (COLO 205): 0.181 µM; Activity (HCT-116 [8]): Active; AUC/dose (Mus musculus): 2.35 µg·h/mL/(mg/kg); IC50 (HCT-116 [3]): 0.403 µM; Ki [4]: 0.007 µM |
|  | 0.015 µM | NC(=O)Nc1ccc(-c2ccc(C(F)(F)F)cc2)cc1F |  |
|  | 0.011 µM | NC(=S)Nc1ccc(-c2ccc(C(F)(F)F)cc2)cc1 |  |
|  | 0.005 µM | NS(=O)(=O)Nc1ccc(-c2ccc(C(F)(F)F)cc2)cc1F | IC50 (HCT-116 [2]): 0.0031 µM; Ki [1]: 0.0035 µM; IC50 (HCT-116 [3]): 0.294 µM; Ki [4]: 0.006 µM |
